Source: ChEMBL document CHEMBL4251567 (Eur J Med Chem, 2018)

Tests used:
[1] = biological target: T1, Histone deacetylase (Homo sapiens) (UniProt Q13547+O15379+Q9UBN7+Q92769+Q9UQL6+Q8WUI4+Q9BY41+Q96DB2+P56524+Q9UKV0+Q969S8); assay: Inhibition of HDAC in human HeLa-S3 cell lysates assessed as residual activity at 1.25 x 10^-5 M preincubated for 15 mins followed by HDAC-Glo substrate addition measured after 35 mins by […] relative to control; format: protein assay
[2] = biological target: T1, Histone deacetylase (Homo sapiens); assay: Inhibition of HDAC in human HeLa-S3 cell lysates assessed as residual activity at 2.5 x 10^-5 M preincubated for 15 mins followed by HDAC-Glo substrate addition measured after 35 mins by […] relative to control; format: protein assay
[3] = biological target: Histone deacetylase 1 (Homo sapiens) (UniProt Q13547); assay: Inhibition of HDAC1 in human HeLa-S3 cell lysates assessed as remaining activity at 4.8 x 10^-5 M preincubated for 15 mins followed by HDAC-Glo substrate addition measured after 30 to 40 mins by […] relative to control
In short: (§1)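 HDAC1 was captured from HeLa-S3 lysate (100 μg/mL) onto wells precoated with anti-HDAC1 antibody (10 μg/mL, carbonate buffer pH 9.4) and milk-blocked, 1 h at 4 °C, then washed. Inhibitor in DMSO was added in HDAC-Glo buffer for 15 min at room temperature. HDAC-Glo reagent was added and luminescence read after 30-40 min. Concentrations are final. No-antibody background subtracted; % of DMSO control.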

[4] = biological target: Histone deacetylase 2 (Homo sapiens) (UniProt Q92769); assay: Inhibition of HDAC2 in human HeLa-S3 cell lysates assessed as remaining activity at 2.4 x 10^-5 M preincubated for 15 mins followed by HDAC-Glo substrate addition measured after 30 to 40 mins by fluorimetric method relative to control
In short: (§2)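 Same antibody-capture format as the other class I isoforms. HeLa-S3 lysate added at 100 μg/mL for HDAC1 and HDAC2, 1 h at 4 °C, then washed. Inhibitor in DMSO preincubated 15 min at RT; HDAC-Glo reagent added and luminescence read after 30-40 min. Concentrations are final. Signal corrected against a well without antibody; activity expressed as % of DMSO control.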

[5] = biological target: Histone deacetylase 1 (Homo sapiens) (UniProt Q13547); assay: Inhibition of HDAC1 in human HeLa-S3 cell lysates assessed as remaining activity at 2.4 x 10^-5 M preincubated for 15 mins followed by HDAC-Glo substrate addition measured after 30 to 40 mins by […] relative to control; in short: as §1
[6] = biological target: Histone deacetylase 3 (Homo sapiens) (UniProt O15379); assay: Inhibition of HDAC3 in human HeLa-S3 cell lysates assessed as remaining activity at 6 x 10^-6 M preincubated for 15 mins followed by HDAC-Glo substrate addition measured after 30 to 40 mins by […] relative to control
In short: (§3)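 Antibody-capture (ELISA-type) assay: HDAC antibody coated in carbonate/bicarbonate buffer pH 9.4, wells blocked with 5% milk in TBST. HeLa-S3 lysate added at 1 mg/mL for HDAC3, 1 h at 4 °C, then washed. Inhibitor in DMSO preincubated 15 min at RT in HDAC-Glo buffer. HDAC-Glo reagent added, luminescence read after 30-40 min. Concentrations are final. Background = no-antibody well; activity given as % of DMSO control.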

[7] = biological target: Histone deacetylase 1 (Homo sapiens) (UniProt Q13547); assay: Inhibition of HDAC1 in human HeLa-S3 cell lysates assessed as remaining activity at 6 x 10^-6 M preincubated for 15 mins followed by HDAC-Glo substrate addition measured after 30 to 40 mins by […] relative to control; in short: as §1
[8] = biological target: Histone deacetylase 3 (Homo sapiens) (UniProt O15379); assay: Inhibition of HDAC3 in human HeLa-S3 cell lysates assessed as remaining activity at 4.8 x 10^-5 M preincubated for 15 mins followed by HDAC-Glo substrate addition measured after 30 to 40 mins by […] relative to control; in short: as §3
[9] = biological target: Histone deacetylase 1 (Homo sapiens) (UniProt Q13547); assay: Inhibition of HDAC1 in human HeLa-S3 cell lysates assessed as remaining activity at 1.2 x 10^-5 M preincubated for 15 mins followed by HDAC-Glo substrate addition measured after 30 to 40 mins by […] relative to control; in short: as §1
[10] = biological target: T1, Histone deacetylase (Homo sapiens); assay: Inhibition of HDAC in human HeLa-S3 cell lysates assessed as residual activity at 2 x 10^-4 M preincubated for 15 mins followed by HDAC-Glo substrate addition measured after 35 mins by fluorimetric method relative to control; format: protein assay
In short: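 Lysate (1 μg total protein) in HDAC-Glo buffer was preincubated with inhibitor in DMSO for 15 min at room temperature. HDAC-Glo substrate/developer reagent was added and luminescence read after 35 min. Concentrations are final. Signal corrected for a no-lysate blank; % of DMSO control.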

[11] = biological target: Histone deacetylase 2 (Homo sapiens) (UniProt Q92769); assay: Inhibition of HDAC2 in human HeLa-S3 cell lysates assessed as remaining activity at 4.8 x 10^-5 M preincubated for 15 mins followed by HDAC-Glo substrate addition measured after 30 to 40 mins by […] relative to control; in short: as §2
Histone deacetylase = assay: Inhibition of HDAC in human HeLa-S3 cell lysates preincubated for 15 mins followed by HDAC-Glo substrate addition measured after 35 mins by fluorimetric method; format: protein assay
[12] = biological target: Histone deacetylase 2 (Homo sapiens) (UniProt Q92769); assay: Inhibition of HDAC2 in human HeLa-S3 cell lysates assessed as remaining activity at 6 x 10^-6 M preincubated for 15 mins followed by HDAC-Glo substrate addition measured after 30 to 40 mins by […] relative to control; in short: as §2
[13] = biological target: Histone deacetylase 3 (Homo sapiens) (UniProt O15379); assay: Inhibition of HDAC3 in human HeLa-S3 cell lysates assessed as remaining activity at 1.2 x 10^-5 M preincubated for 15 mins followed by HDAC-Glo substrate addition measured after 30 to 40 mins by […] relative to control; in short: as §3
[14] = biological target: Histone deacetylase 3 (Homo sapiens) (UniProt O15379); assay: Inhibition of HDAC3 in human HeLa-S3 cell lysates assessed as remaining activity at 3 x 10^-6 M preincubated for 15 mins followed by HDAC-Glo substrate addition measured after 30 to 40 mins by fluorimetric method relative to control; in short: as §3
[15] = biological target: Histone deacetylase 2 (Homo sapiens) (UniProt Q92769); assay: Inhibition of HDAC2 in human HeLa-S3 cell lysates assessed as remaining activity at 1.2 x 10^-5 M preincubated for 15 mins followed by HDAC-Glo substrate addition measured after 30 to 40 mins by […] relative to control; in short: as §2
[16] = biological target: T2, Histone deacetylase 8 (Homo sapiens) (UniProt Q9BY41); assay: Inhibition of human recombinant full-length C-terminal His-tagged HDAC8 expressed in baculovirus infected Sf9 insect cell assessed as remaining activity at 8 x 10^-7 M preincubated for 15 mins followed by HDAC-Glo substrate addition measured after 30 mins by fluorimetric method rel;ative to control
T2 sequence (whole entry): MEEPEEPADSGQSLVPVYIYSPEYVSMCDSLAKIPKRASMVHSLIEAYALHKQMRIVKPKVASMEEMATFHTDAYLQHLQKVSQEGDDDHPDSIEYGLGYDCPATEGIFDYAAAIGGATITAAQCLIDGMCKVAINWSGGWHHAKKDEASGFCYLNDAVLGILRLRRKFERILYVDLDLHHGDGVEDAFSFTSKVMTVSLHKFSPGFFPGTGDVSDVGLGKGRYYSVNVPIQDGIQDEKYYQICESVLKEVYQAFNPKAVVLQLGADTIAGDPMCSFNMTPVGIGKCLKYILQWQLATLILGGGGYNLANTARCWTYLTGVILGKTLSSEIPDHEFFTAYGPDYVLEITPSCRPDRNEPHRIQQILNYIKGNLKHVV
In short: (§4)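 Recombinant HDAC8 (75 ng) preincubated 15 min at RT with inhibitor in DMSO in HDAC-Glo buffer. HDAC-Glo reagent added and luminescence read 30 min later. Background taken from a reaction without enzyme; activity as % of DMSO control.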

[17] = biological target: Histone deacetylase 2 (Homo sapiens) (UniProt Q92769); assay: Inhibition of HDAC2 in human HeLa-S3 cell lysates assessed as remaining activity at 3 x 10^-6 M preincubated for 15 mins followed by HDAC-Glo substrate addition measured after 30 to 40 mins by fluorimetric method relative to control; in short: as §2
[18] = biological target: Histone deacetylase 1 (Homo sapiens) (UniProt Q13547); assay: Inhibition of HDAC1 in human HeLa-S3 cell lysates assessed as remaining activity at 3 x 10^-6 M preincubated for 15 mins followed by HDAC-Glo substrate addition […] relative to control
[19] = biological target: T2, Histone deacetylase 8 (Homo sapiens); assay: Inhibition of human recombinant full-length C-terminal His-tagged HDAC8 expressed in baculovirus infected Sf9 insect cell assessed as remaining activity at 4 x 10^-7 M preincubated for 15 mins followed by HDAC-Glo substrate addition measured after 30 mins by fluorimetric method rel;ative to control; in short: as §4
[20] = biological target: Histone deacetylase 3 (Homo sapiens) (UniProt O15379); assay: Inhibition of HDAC3 in human HeLa-S3 cell lysates assessed as remaining activity at 2.4 x 10^-5 M preincubated for 15 mins followed by HDAC-Glo substrate addition measured after 30 to 40 mins by […] relative to control; in short: as §3
[21] = biological target: T1, Histone deacetylase (Homo sapiens); assay: Inhibition of HDAC in human HeLa-S3 cell lysates assessed as residual activity at 1 x 10^-4 M preincubated for 15 mins followed by HDAC-Glo substrate addition measured after 35 mins by […] relative to control; format: protein assay

Sequence of Histone deacetylase 3 (Homo sapiens) (O15379 whole entry): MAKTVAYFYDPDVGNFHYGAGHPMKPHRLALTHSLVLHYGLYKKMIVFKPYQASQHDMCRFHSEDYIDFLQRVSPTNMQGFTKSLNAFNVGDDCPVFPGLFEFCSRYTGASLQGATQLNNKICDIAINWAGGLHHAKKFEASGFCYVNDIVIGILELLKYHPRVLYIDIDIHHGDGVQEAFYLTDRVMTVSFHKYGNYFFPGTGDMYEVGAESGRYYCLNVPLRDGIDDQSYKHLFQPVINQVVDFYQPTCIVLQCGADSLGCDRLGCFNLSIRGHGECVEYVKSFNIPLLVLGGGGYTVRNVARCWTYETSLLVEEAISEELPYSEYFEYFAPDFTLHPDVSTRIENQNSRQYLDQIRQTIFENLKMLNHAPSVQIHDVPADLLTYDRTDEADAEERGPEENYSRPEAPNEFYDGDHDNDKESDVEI
Sequence of Histone deacetylase 1 (Homo sapiens) (Q13547 whole entry): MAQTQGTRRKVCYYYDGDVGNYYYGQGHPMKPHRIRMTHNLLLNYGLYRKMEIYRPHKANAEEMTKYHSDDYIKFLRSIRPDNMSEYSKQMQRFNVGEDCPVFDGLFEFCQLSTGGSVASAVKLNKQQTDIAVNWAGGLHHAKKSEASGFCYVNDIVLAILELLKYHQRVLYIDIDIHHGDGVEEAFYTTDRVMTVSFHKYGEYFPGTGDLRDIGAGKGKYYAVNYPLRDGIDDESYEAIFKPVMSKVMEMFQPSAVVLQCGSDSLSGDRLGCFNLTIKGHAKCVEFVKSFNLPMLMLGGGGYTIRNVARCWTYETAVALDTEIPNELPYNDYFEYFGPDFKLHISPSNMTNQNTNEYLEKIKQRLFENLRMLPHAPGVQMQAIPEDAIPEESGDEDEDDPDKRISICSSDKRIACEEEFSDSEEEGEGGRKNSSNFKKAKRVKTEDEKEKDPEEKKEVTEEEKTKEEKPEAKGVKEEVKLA
Sequence of Histone deacetylase 2 (Homo sapiens) (Q92769 whole entry, canonical isoform): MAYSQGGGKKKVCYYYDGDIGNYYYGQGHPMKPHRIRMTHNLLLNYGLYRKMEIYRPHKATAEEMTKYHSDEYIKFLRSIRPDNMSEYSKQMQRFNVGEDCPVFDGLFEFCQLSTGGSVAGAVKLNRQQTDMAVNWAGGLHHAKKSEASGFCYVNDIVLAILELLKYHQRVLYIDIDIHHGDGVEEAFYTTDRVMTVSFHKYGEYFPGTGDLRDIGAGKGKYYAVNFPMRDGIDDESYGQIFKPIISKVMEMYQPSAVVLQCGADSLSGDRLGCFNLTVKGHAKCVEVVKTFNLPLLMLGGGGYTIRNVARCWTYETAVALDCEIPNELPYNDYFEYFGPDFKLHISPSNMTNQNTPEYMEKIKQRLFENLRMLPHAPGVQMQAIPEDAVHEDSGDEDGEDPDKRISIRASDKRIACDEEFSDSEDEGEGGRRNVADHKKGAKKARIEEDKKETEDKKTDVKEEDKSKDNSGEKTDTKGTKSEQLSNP

Activity [1]: 104%
Activity [2]: 88%
Activity [3]: 19%
Activity [4]: 33%
Activity [5]: 34%
Activity [6]: 74%
Activity [7]: 63%
Activity [8]: 30%
Activity [9]: 53%
Activity [10]: 15%
Activity [11]: 22%
IC50 (Histone deacetylase): 65 µM
Activity [12]: 68%
Activity [13]: 64%
Activity [14]: 88%
Activity [15]: 53%
Activity [16]: 29%
Activity [17]: 72%
Activity [18]: 74%
Activity [19]: 48%
Activity [20]: 53%
Activity [21]: 32%
Compound: O=C(CCC(CCCC(=O)Nc1ccccc1)c1ccccc1)NO (configuration not stated)
